For three compounds, MIC50 and MIC90 results are on record in ChEMBL document CHEMBL2021925, “In vitro antimycoplasmal activity of Citrus bergamia essential oil and its major components” (2012).

The subject of one experiment is Metamycoplasma hominis. In words: Antimycoplasmal activity against Mycoplasma hominis PG21 after 24 to 48 hrs by broth microdilution method. Type of experiment: functional. In outline:
(§1)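 Strains were grown in SP-4 broth and stored frozen at -80 C until testing. Broth microdilution with agent concentrations expressed as % v/v. MIC was the lowest concentration preventing the broth colour change when the growth-control tube changed: pH falling from 7.5 to 7.0 for M. fermentans, rising from 6.0 to 6.5 for M. hominis. Incubation was 24–48 h. Each strain was tested six times, plus six more times on different days. Growth and sterility controls were included.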

In the next experiment the test system is Mycoplasma fermentans. In words: Antimycoplasmal activity against Mycoplasma fermentans Pg18 after 24 to 48 hrs by broth microdilution method. Format: functional, Mycoplasmopsis fermentans. In outline: as §1
Experiment [1] relates to Mycoplasmoides pneumoniae. The experiment in a line: Antimycoplasmal activity against Mycoplasma pneumoniae M129 after 3 to 5 days by broth microdilution method.

`C=CC(C)(CCC=C(C)C)OC(C)=O` (configuration not stated) [LINALYL ACETATE]: the MIC50 against Metamycoplasma hominis is given as 0.015 %v/v. Besides, the MIC90 in the experiment on Metamycoplasma hominis was found to be 0.015 %v/v; against Mycoplasma fermentans, 0.12 %v/v; in experiment [1], 0.015 %v/v.
`C=CC(C)(O)CCC=C(C)C` (configuration not stated) [LINALOOL] returned an MIC50 against Metamycoplasma hominis of 1 %v/v. Besides, the MIC90 against Metamycoplasma hominis was determined as 1 %v/v; in the experiment with Mycoplasma fermentans, 0.06 %v/v; in experiment [1], 0.015 %v/v.
With `C=C(C)[C@H]1CC=C(C)CC1` [D-LIMONENE], in the experiment on Metamycoplasma hominis, the MIC50 was 4 %v/v. Moreover, the values for the MIC90 (against Metamycoplasma hominis; in the experiment with Mycoplasma fermentans; in experiment [1]) were 8 %v/v, 1 %v/v and 0.03 %v/v, respectively.
